Screening results: PubChem, The Scripps Research Institute Molecular Screening Center
Hits are enriched below; roughly 4.3% of the tested compounds scored in any of these assays.
CHO parental Ca: ATP-evoked calcium signal inhibitors, parental CHO, primary screen, counter-screen for OX1R antagonist project, cell-based, fluorescence, Fluo-8 calcium dye; parental CHO-K1, ATP-induced calcium, Fluo-8 fluorescence; inhibition, % at 5.6 µM; 330,000 compounds, 0.63% hits;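 active means inhibition above that plate's mean sample inhibition plus 3 SD, cut at about 26% in these data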;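 further: 0% = ATP-challenged DMSO wells and 100% = DMSO wells without ATP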
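Material: parental CHO cells / Compound: single nominal dose of 5.6 µM per compound / Signal: Fluo-8 fluorescence / Replicates: singlicate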
OX1R antag-1: OX1R (HCRTR1) antagonists, primary screen, fluorescence, CHO/OX1R cells, Fluo-8 calcium, orexin A; Orexin/Hypocretin receptor type 1 (Homo sapiens), O43613; Fluo-8 calcium fluorescence; inhibition, % at 5 µM; 330,000 compounds, 0.43% hits;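 active means inhibition above its plate's threshold, mean inhibition of all tested compounds on the plate plus 3 SD, cut at about 37% in these data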;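 further: 0% = orexin A challenge wells and 100% = SB-334867-A antagonist wells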
TAAR1 agonist: human TAAR1 agonists, primary screen, Fluo-8 calcium fluorescence, CHO RD-HGA16 cells. Trace amine-associated receptor 1 (Homo sapiens), Q96RJ0. vehicle wells 0%, saturating PEA agonist 100%. activation, % at 3 µM. 360,000 compounds, 0.99% hits. AID 624467, 2012;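 active means activation above the mean activation of all test compounds in the run plus 3 SD, cut at about 38% in these data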
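test system = CHO RD-HGA16 cells carrying human TAAR1 plus Gα16 | schedule = 17-24 h seeding, 75 min 37 °C dye, 30 min RT | compound dosing = 3 µM single concentration | control set = DMSO and PEA EC100 | replicates = n 1 | signal = Fluo-8 fluorescence, 5 s baseline then 140 s kinetic read | measure = percent activation vs PEA EC100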
OX1R antag-2: antagonists of human orexin 1 receptor (OX1R); inhibition, % at 6.6 µM; OX1R-expressing cells, FRET antagonist read-out; AID 485270, 2010; 330,000 compounds, 1.8% hits; Orexin/Hypocretin receptor type 1 (Homo sapiens), O43613; in the data active means inhibition mostly above about 38%, no sharp cut-off; inactive means mostly below about 40%;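 further: 0% = agonist challenge alone and 100% = reference antagonist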
GalR3 antagonist: GalR3 antagonists in HEK293 cells, primary screen, cell-based, fluorescence readout; Galanin receptor type 3 (Homo sapiens), O60755; 360,000 compounds, 0.44% hits; AID 651719, 2012; HEK293 GalR3-CNG cAMP membrane potential fluorescence; galR3 body fused to GalR1 C-terminus; inhibition, % at 3 µM;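 active means inhibition above the screen-wide average plus 3 SD, cut at about 13% in these data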;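 further: forskolin and galanin both at EC90 stimulate the cells; cAMP rise reported by CNG channel membrane potential dye signal; 0% = forskolin plus galanin with DMSO and 100% = forskolin alone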
Target sequence (O60755 1-299 limits assumed): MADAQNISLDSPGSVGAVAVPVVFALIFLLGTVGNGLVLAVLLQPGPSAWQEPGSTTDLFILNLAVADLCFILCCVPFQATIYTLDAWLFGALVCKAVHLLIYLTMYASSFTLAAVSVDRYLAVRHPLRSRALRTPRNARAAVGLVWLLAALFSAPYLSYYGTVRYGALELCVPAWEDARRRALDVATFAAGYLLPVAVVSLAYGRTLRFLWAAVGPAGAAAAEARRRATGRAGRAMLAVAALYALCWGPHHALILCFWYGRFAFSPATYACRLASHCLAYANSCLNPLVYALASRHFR
TAAR1 antagonist: human TAAR1 antagonists, primary screen, Fluo-8 calcium fluorescence, CHO RD-HGA16 cells; Trace amine-associated receptor 1 (Homo sapiens), Q96RJ0; antagonist; inhibition, % at 3 µM; 360,000 compounds, 1.5% hits; AID 624466, 2012;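 active means inhibition above a per-plate cutoff, the mean inhibition of test compounds on that plate plus 3 SD, cut at about 49% in these data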;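 further: 0% = DMSO plus EC80 beta-PEA response and 100% = DMSO alone without agonist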
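Material: CHO RD-HGA16 cells bearing hTAAR1; compound dosing: one-point dosing, 3 µM nominal final; schedule: dye loading 75 min at 37 °C, then 30 min room temperature; measured by: calcium fluorescence with Fluo-8; control set: vehicle and agonist controls; replication: n of 1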
The depositor's hits bear a star; x = no result given.

SMILES | CHO parental Ca | OX1R antag-1 | TAAR1 agonist | OX1R antag-2 | GalR3 antagonist | TAAR1 antagonist
Cc1cccc(N(CC(=O)NCc2ccc3c(c2)OCO3)C(=O)CCC(=O)Nc2ccccn2)c1C | x | x | 19 | x | 0 | 52*
C=CCNC(=O)NC(=O)c1csc([N+](=O)[O-])c1 | 4 | -18 | 4 | 46* | -2 | -18
CCc1cccc(OCC(O)Cn2c(N3CCCCC3)nc3c2c(=O)[nH]c(=O)n3C)c1 (stereo not drawn) | -20 | -29 | 11 | 8 | -8 | 38
O=C(Cn1c(C(F)(F)F)nc2ccccc21)OCC(=O)c1c[nH]c2ccccc12 | -3 | -9 | 13 | 12 | 2 | 41
COc1cccc(-c2ccc3nnc(SCC(=O)N4CCOCC4)n3n2)c1 | -1 | -8 | -1 | 51* | -4 | -7
O=C(Nc1ccc([N+](=O)[O-])cc1)c1cc2ccccc2nc1Cl | -2 | 8 | 9 | 26 | 10 | 51*
CCCCNC(=O)C1(C)CCN1C(=O)c1cccc2c1OCCO2 (stereo not drawn) | x | x | 1 | x | 4 | -3
C/C(=N\Nc1nc(-c2ccccc2)cs1)c1cccs1 | -16 | -9 | 2 | 8 | -1 | 26
COc1ccc(OC)c(-c2csc(NC(=O)COC(=O)c3ccc(NC(=O)CC#N)cc3)n2)c1 | -8 | 6 | x | 7 | x | x
O=C(C(=O)N1CCC(CNC(=O)c2ccccc2F)CC1)c1cc2ccccc2o1 | x | x | 0 | x | -5 | 11
CC1=NN(c2ccccc2)C(=O)/C1=C/C=C/c1ccccc1 | -8 | -22 | -2 | 8 | 2 | 18
COc1ccc(-c2nc3c(Cl)cc(C(F)(F)F)cn3c2Cc2ccc(C)cc2)cc1OC | x | x | -1 | x | -4 | -15
NS(=O)(=O)c1ccc(CNC(=O)Cc2ccccc2F)cc1 | -6 | -8 | 0 | 4 | -5 | 10
NC(=O)[C@@H]1CCCNc2c(I)cc([N+](=O)[O-])cc2C(=O)N[C@@H](CCC(=O)O)C(=O)N[C@@H](CO)C(=O)N1 | -9 | -8 | x | 67* | x | x
O=C(Nc1cccc2c1CCCC2)c1ccccc1Br | 44* | 14 | 2 | 0 | -3 | -16
COc1ccccc1-c1cc2nc(C)cc(C)n2n1 | -26 | 11 | -2 | 62* | -4 | -1
O=C(NCCN1C(=O)S/C(=C/c2cccnc2)C1=O)C1CC(=O)N(Cc2ccccc2)C1 (stereo not drawn) | -7 | -22 | 8 | 53* | 7 | -10
Cc1cc(N2CCC(C(=O)Nc3ccc(F)cc3)CC2)nc(-c2ccccc2)n1 | -8 | -13 | 9 | 22 | -6 | 13
O=C(Cn1c(=O)oc2cc(S(=O)(=O)N3CCCC3)ccc21)NC1CCCc2ccccc21 (stereo not drawn) | 28* | 22 | 6 | 25 | 4 | -24
Cc1cccc(Nc2nc(-c3c(C)nc4ccccn34)cs2)c1 | 43* | 70* | 0 | 32 | -4 | 48
O=C(NCc1ccccc1)[C@@H]1CCCN1C(=O)[C@H]1CCCN1C(=O)c1ccc(Cl)cc1 | x | x | 0 | x | 0 | -29
COC(=O)Cc1cc(C)cc2c(=O)cc(-c3ccoc3)oc12 | -10 | -17 | 0 | 9 | 8 | -17
O=C1NC[C@@H](CCCCN2C[C@H](Cc3ccc(O)cc3)N(CC3CCCCC3)C(=O)C2=O)N(CCC2CCCCC2)C1=O | x | x | 43* | x | -3 | -4
Cc1cc(C)c2cc(C#N)c(NCCOC(=O)c3ccccc3C)nc2c1 | -42 | 0 | 4 | 36* | 4 | -20
